Hits are enriched below; roughly 2.3% of the tested compounds scored in any of these assays.
Arrestin-AP2 inh: human beta-arrestin and AP2 interaction inhibition. actives 0.31% (n = 340,000). FITC-arrestin peptide / GST-AP2 beads, flow cytometry; AP2 beta2 appendage carries R879A mutation. inhibition, % at 10 µM;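 active = inhibition above a set limit, near 3 SD of compounds lacking own fluorescence, cut at about 54% in these data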
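Material – AP2 appendage R879A on GSH beads · Buffer or medium – PBS with 0.05% Tween 20 and 0.1% BSA · Probe or stimulus – fluorescein-tagged arrestin peptide at 50 nM final · Incubation – compound with beads 12 min RT, then probe 1 h RT · Detection – high-throughput flow cytometry of beads, ex 488, em 535 nm · Evaluation – percent response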
N-glyco inh: blocks N-linked glycosylation in D54 reporter cells; D54 ERlucT glycosylation luciferase reporter, 24 h; percent of 100 nM tunicamycin response; reporter increase, % at 12.5 µM; actives 0.23% (n = 360,000); AID 588692;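 active = mean luciferase reporter signal, scaled so untreated is 0 and the glycosylation-blocking control 100, at or above a set limit in every replicate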;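 also: luciferase carries N-glycosylation sites so blocking glycosylation raises the light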
Rtt109 HAT inh: blocks Candida albicans Rtt109/Vps75 acetyltransferase activity. Q5AAJ8. purified Rtt109/Vps75, ThioGlo CoA-SH fluorescence, 4 h. inhibition, % at 34.9 µM. actives 0.16% (n = 330,000). AID 540336;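 active = inhibition of at least 50% in every replicate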
Target sequence (Q5AAJ8 whole entry, looked up): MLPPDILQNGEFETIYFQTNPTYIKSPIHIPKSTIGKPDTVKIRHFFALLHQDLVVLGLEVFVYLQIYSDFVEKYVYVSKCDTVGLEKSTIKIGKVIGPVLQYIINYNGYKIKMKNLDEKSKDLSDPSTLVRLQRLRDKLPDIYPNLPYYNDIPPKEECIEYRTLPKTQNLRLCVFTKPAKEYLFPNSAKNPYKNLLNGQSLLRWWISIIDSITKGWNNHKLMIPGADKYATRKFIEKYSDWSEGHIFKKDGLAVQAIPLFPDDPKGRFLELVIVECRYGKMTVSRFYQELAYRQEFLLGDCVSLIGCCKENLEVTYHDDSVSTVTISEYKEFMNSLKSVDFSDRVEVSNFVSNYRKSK
Env fusion inh: inhibitors of HIV Env-mediated cell fusion; actives 1.1% (n = 360,000); AID 651610; HeLa-JRFL Env/CEM21 cell fusion, luciferase; inhibition, % at 12.3 µM;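 active = mean replicate inhibition score of at least 50 and every replicate individually at or above 50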
PfHsp90 yeast 2: inhibits growth of yeast expressing Plasmodium falciparum Hsp90; actives 0.32% (n = 310,000); inhibition, % at 9.4 µM; S. cerevisiae expressing PfHsp90, BacTiter-Glo ATP, 48 h; yeast lacking PDR1 and PDR3 efflux regulators;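 active = every replicate shows inhibition above about 80%, whatever the replicate mean, limit read from the data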
PAX8 inh HTS: PAX8 transcriptional activity inhibition; RMG-I TPO-luciferase reporter, SteadyGlo, 24 h; inhibition, % at 12.6 µM; actives 1.2% (n = 360,000); AID 652154;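 active = mean replicate inhibition at least 60% with every replicate also reaching 60%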;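 also: luciferase light reporting Pax8 driven TPO promoter activity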
Numbers stand for hits; i = inactive; ? = inconclusive; nt = no result shown; [ ] = remark or other dose.

SMILES	Arrestin-AP2 inh	N-glyco inh	Rtt109 HAT inh	Env fusion inh	PfHsp90 yeast 2	PAX8 inh HTS
COc1ccc(OC)c(NC(=O)Nc2c(O)ccc3ccccc23)c1	i	i	i	i	i	i
Cc1noc(C)c1S(=O)(=O)N(C)C[C@@H]1Oc2ccc(NC(=O)Nc3ccc(C(F)(F)F)cc3)cc2CC(=O)N([C@H](C)CO)C[C@@H]1C	nt	nt	nt	59.8[16.7 µM]	nt	i
CCC(=O)N1CC2(C1)[C@@H](c1ccccc1)[C@@H](CO)N2C(=O)c1ccccc1	nt	nt	nt	nt	nt	i
N=c1ccn(CC(=O)c2ccc(-c3ccccc3)cc2)cc1	i	i	i	69	nt	83
COc1ccc(-c2ccc(CN3C(C(C)C)C(=O)N(Cc4cn(CCC5OCCCO5)nn4)CCS3(=O)=O)cc2)cn1 (centres undefined)	nt	i	nt	i	nt	i
O=[N+]([O-])c1ccc(S(=O)(=O)CC(CN2CCCCC2)N2CCCCC2)cc1 (centres undefined)	i	i	i	i	i	i
Cc1noc(C)c1S(=O)(=O)Nc1ccc2c(c1)C(=O)N([C@H](C)CO)C[C@@H](C)[C@H](CN(C)C(=O)c1ccccc1)OCCCC[C@@H](C)O2	nt	nt	nt	i	nt	i
CCOc1ccc(NS(=O)(=O)c2ccc(C(=O)N(C)CCc3ccc(OC)c(OC)c3)cc2)cc1	i	i	i	88.7	i	i
Cc1ccc(S(=O)(=O)N(C)C[C@@H]2OCCCC[C@H](C)Oc3ccc(NS(=O)(=O)c4cccs4)cc3C(=O)N([C@H](C)CO)C[C@H]2C)cc1	nt	nt	nt	i	nt	77.9
CCCNc1ncnc2ccc(Br)cc12	nt	nt	nt	i	nt	i
CN(C)CCc1cc2c(c3c1ccc1ccccc13)OCO2	i	78	i	i	i	i
CCOC(=O)c1c(NC(=O)CN2C(=O)NC3(CCCCC3C)C2=O)sc(C)c1C (centres undefined)	i	i	i	i	i	i
C[C@@H]1CCCCO[C@@H](CN(C)S(=O)(=O)c2cn(C)cn2)[C@H](C)CN([C@H](C)CO)C(=O)c2cc(NS(=O)(=O)c3cccs3)ccc2O1	nt	nt	nt	i	nt	i
CCN(CC)S(=O)(=O)c1cccc(C(=O)NCC(c2ccccc2)N(C)C)c1 (centres undefined)	i	i	nt	i	107	i
C[C@@H]1CN([C@@H](C)CO)C(=O)c2cc(-c3cccc(F)c3)cnc2O[C@@H]1CN(C)C(=O)C1CC1	nt	nt	nt	i	nt	nt
C[C@H]1CN([C@@H](C)CO)C(=O)Cc2cc(NC(=O)Nc3ccc4c(c3)OCO4)ccc2O[C@H]1CN(C)S(=O)(=O)c1cccs1	nt	nt	nt	92[16.7 µM]	nt	i
COc1cc(CN2CCc3ccccc3C2)ccc1O	i	93	i	i	i	i
COc1ccc(S(=O)(=O)Nc2ccc3c(c2)C(=O)N([C@@H](C)CO)C[C@H](C)[C@@H](CN(C)S(=O)(=O)c2ccc(Cl)cc2)OCCCC[C@H](C)O3)cc1	nt	nt	nt	i	nt	64.9
O=C(NCC1CCCO1)c1cc2ccccc2nc1Cl (centres undefined)	i	i	i	i	i	i
COc1cccc(/C=N/Nc2nccnc2Cl)c1O	i	i	i	i	i	?
Cc1cccc(S(=O)(=O)N2[C@@H]3CNC[C@H]2C3c2ccc(-c3ccncc3)cc2)c1 (some centres undefined)	nt	nt	nt	nt	nt	i
COc1ccc(S(=O)(=O)N(C)C[C@H]2Oc3cc(C4=CCCC4)ccc3S(=O)(=O)N([C@H](C)CO)C[C@@H]2C)cc1	nt	nt	nt	i	nt	nt
CCCCn1c(=N)n(CC(=O)c2ccc(Br)s2)c2ccccc21	i	i	i	i	i	72
O=C(/C=C/c1cccnc1)c1ccccc1O	i	i	i	i	i	i
CCCN1C[C@H](C)[C@H](OC)CN(C)C(=O)c2cc(NC(=O)CC(F)(F)F)ccc2OC[C@@H]1C	nt	nt	nt	nt	nt	i
SMILES	Arrestin-AP2 inh	N-glyco inh	Rtt109 HAT inh	Env fusion inh	PfHsp90 yeast 2	PAX8 inh HTS
COc1cccc(OCCn2cc(C(=O)c3ccco3)c3ccccc32)c1	i	i	i	66	i	nt
O=C(N/N=C\C=C\c1ccc([N+](=O)[O-])o1)c1cccs1	i	41	i	i	i	i
CC[C@@]1(C(=O)OC)N[C@H](CN(C)C(=O)Nc2ccc(F)cc2)[C@@H]2C(=O)N(Cc3ccccc3)C(=O)[C@@H]21	i	i	i	94	i	i
CCCCCCC[C@@H](C/C=C/CCC(=O)N(C)C/C(=C/Cl)C/C(=C\C(=O)N1CC(OC)=CC1=O)OC)OC	i	77.4	i	i	i	i
O=C(C[C@@H]1C[C@@H]2c3cc(NC(=O)CC4CC4)ccc3O[C@@H]2[C@@H](CO)O1)NCCc1ccccc1	nt	nt	nt	i	nt	i
Cc1sc(NC(=O)c2ccco2)c(CN2CCCCC2)c1C	i	i	i	i	nt	nt

Source: PubChem
